Data as given in paper PMC10468838 (ACS Omega, 2023).
Converted amounts (≈) assume the structure as drawn. Read-outs that look alike come from different tables or passages of the source.

Tests used:
[1] = Water solubility by UV method; format: physicochemical; details: thermodynamic from solid
How it was run: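 For a UV calibration curve, absorbance was measured at five concentrations of each compound in methanol/water (1:1, v/v). Excess solid compound was left standing in water for 2 h, then filtered. Absorbance of the filtrate was read and converted to concentration using the curve, giving water solubility.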

logP by UV method = format: physicochemical
[2] = tested on: MCF-7 breast cancer cells; experiment: MTT assay, MCF-7 cells; format: cell-based; details: Homo sapiens, MCF7, 72 h, read-out: IC50 (μM) MCF-7
How it was run: (§1)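 HT29, H1975, A549, MCF-7 and normal colon epithelial CCD841 cells were seeded at 5×10^5 cells/mL and grown 24 h. They were exposed to test compound at 0.5, 1.0, 2.0, 5.0 or 12.5 μM in DMEM for 24 h, then cultured a further 72 h. MTT (5 mg/mL solution) was added for 4 h at 37 °C and the formazan dissolved in DMSO. A490 was read. IC50 is given as mean ± s.d., n = 3.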

[3] = tested on: H1975 lung adenocarcinoma cells; experiment: MTT assay, H1975 cells; format: cell-based; details: Homo sapiens, NCI-H1975, 72 h, read-out: IC50 (μM) H1975
How it was run: as §1

A549 lung cancer cells = experiment: MTT assay, A549 cells; format: cell-based; details: Homo sapiens, A549, 72 h, read-out: IC50 (μM) A549
How it was run: as §1

HT29 colon cancer cells = experiment: MTT assay, HT29 cells; format: cell-based, human; details: for IC50: read-out: IC50 (μM) HT29
How it was run: as §1

HT29 cells = experiment: Apoptosis assay, annexin V-FITC/PI flow cytometry; format: cell-based, human
How it was run: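 HT29 cells were seeded at 2×10^4 cells per well and left overnight. They were treated with test compound at 1.0 or 5.0 μM (parent reference 5.0 μM) for 24 h, then kept another 72 h. Cells were harvested, washed in PBS and stained with annexin V-FITC/PI. Early plus late apoptotic cells were counted by flow cytometry. Results are mean ± SD of three separate assays.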

[4] = tested on: malondialdehyde (MDA) in HT29 cells; experiment: Lipid peroxidation; format: cell-based, human; details: compared with CO
How it was run: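 HT29 cells were pretreated with or without ferrostatin-1 (1.0 μM) for 4 h. They were then exposed to test compound at 1.0 or 5.0 μM, with the parent reference at 5.0 μM. Lipid peroxidation was quantified as malondialdehyde with an MDA assay kit. Results are mean ± SD, n = 3.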

ROS levels in HT29 cells = experiment: Intracellular ROS detection with DCFH-DA probe; format: cell-based, human; details: 12 h, CO 5.0 μM, 8h 1.0 or 5.0 μM
How it was run: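 HT29 cells (about 1×10^4 per well) were exposed to test compound at 1.0 or 5.0 μM for 12 h, with the parent reference at 5.0 μM. DCFH-DA (10 μM) was added for 30 min. DCF green fluorescence (λex 488 nm, λem 500–550 nm) was imaged by confocal microscopy. Results are mean ± SD of three separate assays.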

[5] = tested on: human normal colon epithelial cells (CCD841); experiment: MTT assay, normal CCD841 cells; format: cell-based
How it was run: as §1

H2AX in HT29 cells = experiment: Western blot, H2AX; format: cell-based, human; details: Western blotting
How it was run: (§2)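 HT29 cells were cultured for 4 h in medium containing test compound at 1.0 or 5.0 μM, with the parent reference at 5.0 μM. Lysis was in RIPA buffer with protease and phosphatase inhibitors, 30 min on ice. Protein was quantified by BCA, and equal amounts were run on SDS-PAGE and transferred to PVDF. Band levels were expressed relative to β-actin.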

GSH level in HT29 cells = experiment: GSH level assay; format: cell-based, human; details: 24 h, 1.0 or 5.0 μM, compared with CO
How it was run: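 HT29 cells were exposed for 24 h to test compound at 1.0 or 5.0 μM, with the parent reference at 5.0 μM. Cells were harvested and counted. Glutathione was measured with a QuantiChrome glutathione assay kit. Results are mean ± SD, n = 3.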

[6] = tested on: cleaved-caspase 3 in HT29 cells; experiment: Western blot, cleaved-caspase 3; format: cell-based, human; details: 1.0 and 5.0 μM, Western blotting
How it was run: as §2

GPX4 in HT29 cells = experiment: Western blot, GPX4; format: cell-based, human; details: 1.0 or 5.0 μM, compared with CO
How it was run: as §2

MMP of HT29 cells = experiment: Mitochondrial membrane potential with JC-1 dye; format: cell-based, human; details: 8h 5 μM
[7] = tested on: HT29, H1975, A549 and MCF-7 cancer cells; experiment: MTT assay, summary over the four cancer cell lines; format: cell-based, human; details: for IC50: Homo sapiens, read-out: IC50 against the four cancer cell lines
How it was run: as §1

Bcl-2 in HT29 cells = experiment: Western blot, Bcl-2; format: cell-based, human; details: 1.0 and 5.0 μM, Western blotting

Row | SMILES | solubility at 2 h [1] | logP (logP by UV method) | IC50 [2] | IC50 [3] | IC50 (A549 lung cancer cells) | IC50 (HT29 colon cancer cells; Homo sapiens, HT-29, 72 h) | also measured
1 | CN1CCC(NC(=O)c2cc3c4ccccc4n4c(=O)ccc(n2)c34)CC1 [8i, N-(1-Methylpiperidin-4-yl)-6-oxo-6H-indolo[3,2,1-de][1,5]naphthyridine-2-carboxamide] | 60.4 ± 5.4 µg/mL (≈ 168 µM) | 1.38 | 4.6 ± 0.5 µM | 3 ± 0.4 µM | 3.4 ± 0.3 µM | 2.3 ± 0.3 µM | 
2 | CN(C)CCCNC(=O)c1cc2c3ccccc3n3c(=O)ccc(n1)c23 [8c, N-(3-(Dimethylamino)propyl)-6-oxo-6H-indolo[3,2,1-de][1,5]naphthyridine-2-carboxamide] |  |  | 4.6 ± 0.5 µM | 7.7 ± 0.8 µM | 4.8 ± 0.4 µM | 4.1 ± 0.3 µM | 
3 | O=C(NCCNCCO)c1cc2c3ccccc3n3c(=O)ccc(n1)c23 [8d, N-(2-((2-Hydroxyethyl)amino)ethyl)-6-oxo-6H-indolo[3,2,1-de][1,5] naphthyridine-2-carboxamide] |  |  |  |  | 4.2 ± 0.3 µM | 2.6 ± 0.2 µM | 
4 | CN(C)CCNC(=O)c1cc2c3ccccc3n3c(=O)ccc(n1)c23 [8b, N-(2-(Dimethylamino)ethyl)-6-oxo-6H-indolo[3,2,1-de][1,5]naphthyridine-2-carboxamide] |  |  | 3.8 ± 0.3 µM | 7.5 ± 0.6 µM | 3.2 ± 0.2 µM | 2.9 ± 0.4 µM | 
5 | CCN(CC)CCCC(C)NC(=O)c1cc2c3ccccc3n3c(=O)ccc(n1)c23 (stereo not drawn) [8k, N-(5-(Diethylamino)pentan-2-yl)-6-oxo-6H-indolo[3,2,1-de][1,5]naphthyridine-2-carboxamide] |  |  | 3.8 ± 0.3 µM | 5.5 ± 0.7 µM |  | 4.3 ± 0.5 µM | 
6 | NC1CCC(NC(=O)c2cc3c4ccccc4n4c(=O)ccc(n2)c34)CC1 (stereo not drawn) [8j, N-(4-Aminocyclohexyl)-6-oxo-6H-indolo[3,2,1-de][1,5]naphthyridine-2-carboxamide] |  |  | 5.9 ± 0.5 µM |  | 3.5 ± 0.4 µM |  | 
7 | O=C(NCCN1CCCCC1)c1cc2c3ccccc3n3c(=O)ccc(n1)c23 [8f, 6-Oxo-N-(2-(piperidin-1-yl)ethyl)-6H-indolo[3,2,1-de][1,5]naphthyridine-2-carboxamide] | 41.3 ± 4.5 µg/mL (≈ 110 µM) | 2.17 | 2.4 ± 0.2 µM | 1.6 ± 0.1 µM | 2 ± 0.1 µM | 1.7 ± 0.3 µM | 
8 | CN1CCN(C2CCN(c3ccc(NC(=O)c4cc5c6ccccc6n6c(=O)ccc(n4)c56)cc3)CC2)CC1 [8l, N-(4-(4-(4-Methylpiperazin-1-yl)piperidin-1-yl)phenyl)-6-oxo-6H-indolo[3,2,1-de][1,5]naphthyridine-2-carboxamide] |  |  | > 10 µM | > 10 µM | > 10 µM | > 10 µM | 
9 | CN1CCN(CCNC(=O)c2cc3c4ccccc4n4c(=O)ccc(n2)c34)CC1 [8h, N-(2-(4-Methylpiperazin-1-yl)ethyl)-6-oxo-6H-indolo[3,2,1-de][1,5] naphthyridine-2-carboxamide] | 70.5 ± 3.6 µg/mL (≈ 181 µM) | 1.19 | 1.7 ± 0.2 µM | 1.9 ± 0.3 µM | 1.3 ± 0.1 µM | 1 ± 0.1 µM | percentage of apoptotic cells (early + late) (HT29 cells; 1.0 μM): 31.55%; percentage of apoptotic cells (early + late) (HT29 cells; 5.0 μM): 45.14%; level of malondialdehyde (MDA), lipid peroxidation [4]: increased the level of malondialdehyde; intracellular ROS level (DCFH-DA fluorescence) (ROS levels in HT29 cells): Intense green fluorescence; IC50 ([5]; Homo sapiens, CCD-841, read-out: IC50 in normal cell line CCD841): 17.1 ± 2.5 µM; fold less cytotoxicity in CCD841 than in HT29 cells ([5]; IC50 CCD841 vs IC50 HT29): 17 fold; increase of H2AX expression (H2AX in HT29 cells; 1.0 μM): 2.4 fold; increase of H2AX expression (H2AX in HT29 cells; 5.0 μM): 3.2 fold; fold lower IC50 than CO against HT29 cells (HT29 colon cancer cells; HT29 cells, vs CO): 8.6 fold; GSH level (GSH level in HT29 cells): markedly reduced; cleaved-caspase 3 level [6]: remarkably led to cleavage of caspase-3; GPX4 expression (GPX4 in HT29 cells): markedly reduced; MMP (JC-1 red/green fluorescence) (MMP of HT29 cells): intracellular red fluorescence almost disappeared; IC50 [7]: 1 to 1.9 µM; fold higher cytotoxicity than CO against the four cancer cells ([7]; vs CO, four cancer cell lines): 5–9 fold; Bcl-2 expression (Bcl-2 in HT29 cells): reduced the expression of antiapoptotic Bcl-2 protein in a dose-dependent manner
10 | O=C(NCCN1CCCC1)c1cc2c3ccccc3n3c(=O)ccc(n1)c23 [8e, 6-Oxo-N-(2-(pyrrolidin-1-yl)ethyl)-6H-indolo[3,2,1-de][1,5]naphthyridine-2-carboxamide] |  |  | 4.5 ± 0.6 µM |  | 2.1 ± 0.3 µM |  | 
11 | COc1cccc2c1C(=O)c1c(O)c3c(c(O)c1C2=O)C[C@@](O)(C(=O)CO)C[C@@H]3O[C@H]1C[C@H](N)[C@H](O)[C@H](C)O1 [ADM, reference compound] |  |  |  |  |  |  | IC50 (HT29 colon cancer cells; HT29 cells, MTT, incubated for 72 h, mean ± s.d., n = 3): 2.6 ± 0.4 µM
12 | CCN(CC)CCNC(=O)c1cc2c3ccccc3n3c(=O)ccc(n1)c23 [8a, N-(2-(Diethylamino)ethyl)-6-oxo-6H-indolo[3,2,1-de][1,5]naphthyridine-2-carboxamide] |  |  | 4.7 ± 0.4 µM |  | 3.8 ± 0.5 µM | 2.2 ± 0.3 µM | 
13 | O=c1ccc2nccc3c4ccccc4n1c23 [CO, Canthin-6-one, reference compound] | 16.1 ± 1 µg/mL (≈ 73.1 µM) | 1.87 | 8.9 ± 0.9 µM | 10.7 ± 1.2 µM | 7.6 ± 0.6 µM | 8.6 ± 0.7 µM | percentage of apoptotic cells (early + late) (HT29 cells; 5.0 μM): 22.68%; intracellular ROS level (DCFH-DA fluorescence) (ROS levels in HT29 cells): weak fluorescence signal; increase of H2AX expression (H2AX in HT29 cells; 5.0 μM): approximately 1.3 fold; IC50 [7]: 7.6 to 10.7 µM
